Results taken from paper PMC3280409 (Analytical and Bioanalytical Chemistry, 2012).
Where a name gives a salt, the structure may show the parent alone. d = 2'-deoxy (DNA); r = 2'-OH (RNA)

How the values were obtained:
[1] = test system: MBNL1-His6/Biot-(CUG)12 binding; test: HTRF binding assay of MBNL1-His6 and Biot-; settings: for IC50: read-out: IC50 (μM) HTRF, hit confirmation, 12-point 1:3 titration, 0.3 nM – 57.5 μM, 1536-well, duplicates
Procedure, shortened: (§1)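 Recombinant MBNL1-His6 (IPTG-induced, Ni-agarose purified, desalted, purity-corrected by SYPRO-stained gel) at 20 nM with 20 nM Biot-(CUG)12. Read after 60 min at room temperature, in duplicate points. IC50 from dose-response inhibition fits of three independent experiments.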

[2] = test system: MBNL1-His6/Biot-(CUG)12 binding; test: AlphaScreen binding assay of MBNL1-His6 and Biot-; settings: 1536-well format, 4 ul final volume
Procedure, shortened: as §1

(CUG)20 RNA = test: RNA degradation assay; assay type: biochemical; settings: 30 min, assay buffer, 37°C, varying compound concentrations (NF449 up to 800 μM)
Procedure, shortened: (§2)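 5′-32P-labelled RNA was gel-purified, denatured at 85°C for 1 min and slow-cooled to 37°C. At 100 pM it was incubated with varying test compound concentrations in Tris-HCl pH 8.0/NaCl/KCl/MgCl2 assay buffer for 30 min at 37°C. The reaction was stopped with 7.5 M urea/20 mM EDTA and analysed on denaturing 12% PAGE.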

(CAG)20 RNA = test: RNA degradation assay; assay type: biochemical; settings: 30 min, assay buffer, 37°C, varying compound concentrations (NF449 up to 800 μM)
Procedure, shortened: as §2

(CUG)109 transcript = test: Filter binding assay of MBNL1 constructs to; settings: read-out: KD, (CUG)109 binding affinity
Procedure, shortened: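 5′-32P-labelled RNA was denatured at 85°C for 1 min and slow-cooled to 37°C in Tris-HCl pH 8.0/NaCl/KCl/MgCl2 assay buffer. It was incubated with full-length or truncated recombinant MBNL1 for 30 min at 37°C, then captured on a nitrocellulose/Hybond N+ sandwich by slot-blot. Kd came from a one-site binding model over three independent experiments.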

Row | Molecule | IC50 [1] | also measured
1 | ssCAG-21: unlabeled mixed RNA/DNA oligo, sequence 5′-rUrArGrCrArGrCrArGrCrArGrCrArGrCrArGrCTT; positive control competitive inhibitor (UAGCAGCAGCAGCAGCAGCTT; sugars from the 5' end r19 d2, backbone not given here) |  | IC50 of inhibition of MBNL1-(CUG)12 binding, HTRF ([1]; 1536-well format, 4 ul final volume): comparable to those obtained from the 384-well assays; IC50 of inhibition of MBNL1-(CUG)12 binding, AlphaScreen [2]: comparable to those obtained from the 384-well assays
2 | Cl.Cl.Oc1ccc2c3c1O[C@H]1c4[nH]c5c(c4C[C@@]4(O)[C@@H](C2)N(CC2CC2)CC[C@]314)C[C@@]1(O)[C@H]2Cc3ccc(O)c4c3[C@@]1(CCN2CC1CC1)[C@H]5O4 [nor-Binaltorphimine dihydrochloride] | 21.9 µM | RNA degradation of (CUG)20 ((CUG)20 RNA): significant RNA degradation; RNA degradation of (CAG)20 ((CAG)20 RNA): significant RNA degradation
3 | CCCN1C[C@H](CSC)C[C@@H]2c3cccc4[nH]cc(c34)C[C@H]21 [Pergolide methanesulfonate] | 24.8 µM | 
4 | Cn1ccc2cc(NC(=O)Nc3cccnc3)ccc21 [SB 200646 HCl] | 55.7 µM | 
5 | CN1C[C@H](CNC(=O)OCc2ccccc2)C[C@@H]2c3cccc4c3c(cn4C)C[C@H]21 [Metergoline] | 52 µM | 
6 | O=C(Nc1cc(C(=O)Nc2ccc(S(=O)(=O)O)cc2S(=O)(=O)O)cc(C(=O)Nc2ccc(S(=O)(=O)O)cc2S(=O)(=O)O)c1)Nc1cc(C(=O)Nc2ccc(S(=O)(=O)O)cc2S(=O)(=O)O)cc(C(=O)Nc2ccc(S(=O)(=O)O)cc2S(=O)(=O)O)c1 [NF449 octasodium salt] | 31 µM | 
7 | CC(O)C(C)OC(=O)[C@@H]1C[C@@H]2c3cccc4c3c(cn4C(C)C)C[C@H]2N(C)C1 (some centres unmarked) [LY-53,857 maleate] | 38 µM | 
8 | MBNL1-FL: full length recombinant MBNL1 protein (protein, UniProt Q9NR56 1-388, looked up, full-length) MAVSVTPIRDTKWLTLEVCREFQRGTCSRPDTECKFAHPSKSCQVENGRVIACFDSLKGRCSRENCKYLHPPPHLKTQLEINGRNNLIQQKNMAMLAQQMQLANAMMPGAPLQPVPMFSVAPSLATNASAAAFNPYLGPVSPSLVPAEILPTAPMLVTGNPGVPVPAAAAAAAQKLMRTDRLEVCREYQRGNCNRGENDCRFAHPADSTMIDTNDNTVTVCMDYIKGRCSREKCKYFHPPAHLQAKIKAAQYQVNQAAAAQAAATAAAMTQSAVKSLKRPLEATFDLGIPQAVLPPLPKRPALEKTNGATAVFNTGIFQYQQALANMQLQQHTAFLPPVPMVHGATPATVSAATTSATSVPFAATATANQIPIISAEHLTSHKYVTQM |  | Kd ((CUG)109 transcript): 0.00692 ± 0.00078 µM
